# Measured values as given in ChEMBL document CHEMBL4622959, “Design, synthesis and biological evaluation of novel 6-phenyl-1,3a,4,10b-tetrahydro-2H-benzo[c]thiazolo[4,5-e]azepin-2-one derivatives as potential BRD4 inhibitors” (Bioorg Med Chem, 2020).
# Key:
# [1] = molecular target: T1, Bromodomain-containing protein 4 (Homo sapiens, UniProt O60885); experiment: Displacement of APC-labeled biotinylated-avidin from […]-chelated recombinant human N-terminal GST-tagged BRD4 bromodomain 1 expressed in Escherichia coli preincubated for 15 mins followed by APC-labeled biotinylated-avidin addition and measured after 1 hr under dark condition by TR-FRET assay
# [2] = test system: MV4-11; experiment: Antiproliferative activity against human MV4-11 cells assessed as reduction in cell viability incubated for 72 hrs by CCK-8 assay; type: functional, cell-based; details: MV4-11, 72 h
# Method in brief: (§1)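 Cells grown in IMDM with 10% FBS and 1% penicillin–streptomycin at 37 °C in a CO₂ incubator and harvested in log phase. Seeded at 10,000 cells per well in 100 μL medium, cultured 12 h, then given compounds at a range of concentrations for 72 h. CCK-8 added for 1–4 h, absorbance read at 450 nm. IC₅₀ calculated from the dose-response data.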
# [3] = test system: HL-60; experiment: Antiproliferative activity against human HL60 cells assessed as reduction in cell viability incubated for 72 hrs by CCK-8 assay; type: functional, cell-based; details: HL-60, 72 h; method in brief: as §1
# [4] = test system: MV4-11; experiment: Cell cycle arrest in human MV4-11 cells assessed as accumulation at S phase at 0.5 uM after 12 hrs by propidium iodide staining based flow cytometric analysis (reference value: 38.62%); type: functional
# [5] = test system: MV4-11; experiment: Induction of apoptosis in human MV4-11 cells assessed as late apoptotic cell at 0.5 uM after 12 hrs by Annexin V-FITC/propidium iodide staining-based flow cytometric analysis (reference value: 1.28 %); type: functional
# [6] = test system: MV4-11; experiment: Cell cycle arrest in human MV4-11 cells assessed as accumulation at S phase at 5 uM after 12 hrs by propidium iodide staining based flow cytometric analysis (reference value: 38.62%); type: functional
# [7] = test system: MV4-11; experiment: Induction of apoptosis in human MV4-11 cells assessed as early apoptotic cell at 0.5 uM after 12 hrs by Annexin V-FITC/propidium iodide staining-based flow cytometric analysis (reference value: 0.56 %); type: functional
# [8] = test system: MV4-11; experiment: Cell cycle arrest in human MV4-11 cells assessed as accumulation at G0/G1 phase at 5 uM after 12 hrs by propidium iodide staining based flow cytometric analysis (reference value: 43.91%); type: functional
# [9] = test system: MV4-11; experiment: Induction of apoptosis in human MV4-11 cells assessed as live cell at 0.5 uM after 12 hrs by Annexin V-FITC/propidium iodide staining-based flow cytometric analysis (reference value: 97.99 %); type: functional
# [10] = test system: MV4-11; experiment: Cell cycle arrest in human MV4-11 cells assessed as accumulation at G1 phase after 12 hrs by propidium iodide staining based flow cytometric analysis; type: functional
# [11] = test system: MV4-11; experiment: Cell cycle arrest in human MV4-11 cells assessed as accumulation at G0/G1 phase at 0.5 uM after 12 hrs by propidium iodide staining based flow cytometric analysis (reference value: 43.91%); type: functional
# [12] = test system: MV4-11; experiment: Induction of apoptosis in human MV4-11 cells assessed as early apoptotic cell at 5 uM after 12 hrs by Annexin V-FITC/propidium iodide staining-based flow cytometric analysis (reference value: 0.56 %); type: functional
# [13] = test system: MV4-11; experiment: Cell cycle arrest in human MV4-11 cells assessed as accumulation at G2/M phase at 5 uM after 12 hrs by propidium iodide staining based flow cytometric analysis (reference value: 18.19%); type: functional
# [14] = test system: MV4-11; experiment: Induction of apoptosis in human MV4-11 cells assessed as late apoptotic cell at 5 uM after 12 hrs by Annexin V-FITC/propidium iodide staining-based flow cytometric analysis (reference value: 1.28 %); type: functional
# [15] = test system: MV4-11; experiment: Induction of apoptosis in human MV4-11 cells assessed as live cell at 5 uM after 12 hrs by Annexin V-FITC/propidium iodide staining-based flow cytometric analysis (reference value: 97.99 %); type: functional
# [16] = test system: MV4-11; experiment: Induction of apoptosis in human MV4-11 cells assessed as necrotic cell at 5 uM after 12 hrs by Annexin V-FITC/propidium iodide staining-based flow cytometric analysis (reference value: 0.17 %); type: functional
# [17] = molecular target: T1, Bromodomain-containing protein 4; experiment: Inhibition of BRD4 in human MV4-11 cells assessed as reduction in c-Myc expression level after 4 hrs by Western blot analysis; type: cell-based
# Method in brief: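 Log-phase MV-4-11 cells (IMDM, 10% FBS, 1% penicillin–streptomycin, 37 °C) were treated with compound for 4 h, then lysed at 4 °C and protein quantified. Lysates were run on SDS-PAGE (10% separating, 4% stacking gel) and transferred to PVDF. Membranes were blocked 2 h in 5% non-fat milk/TBST at room temperature, probed for c-Myc, and band intensity quantified from three independent experiments.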
# [18] = test system: MV4-11; experiment: Induction of apoptosis in human MV4-11 cells assessed as necrotic cell at 0.5 uM after 12 hrs by Annexin V-FITC/propidium iodide staining-based flow cytometric analysis (reference value: 0.17 %); type: functional
# [19] = test system: MV4-11; experiment: Cell cycle arrest in human MV4-11 cells assessed as accumulation at G2/M phase at 0.5 uM after 12 hrs by propidium iodide staining based flow cytometric analysis (reference value: 18.19%); type: functional
# [20] = test system: MV4-11; experiment: Induction of apoptosis in human MV4-11 cells after 12 hrs by Annexin V-FITC/propidium iodide staining-based flow cytometric analysis; type: functional, cell-based
Compound,IC50 [1] [nM],IC50 [2] [nM],IC50 [3] [nM],further results
CCCCNC(=O)CC1N=C(c2ccc(Cl)cc2)c2cc(OC)ccc2-c2c1sc(=O)n2C (configuration not stated),1020,3480,–,–
COc1ccc2c(c1)C(c1ccc(Cl)cc1)=NC(CC(=O)N1CCCCC1)c1sc(=O)n(C)c1-2 (configuration not stated),430,910,8690,–
COc1ccc2c(c1)C(c1ccc(Cl)cc1)=NC(CC(=O)Nc1ccccc1)c1sc(=O)n(C)c1-2 (configuration not stated),200,670,7740,–
CCOC(=O)CC1N=C(c2ccc(Cl)cc2)c2cc(OC)ccc2-c2c1sc(=O)n2C (configuration not stated),420,880,6210,–
C#CCNC(=O)CC1N=C(c2ccc(Cl)cc2)c2cc(OC)ccc2-c2c1sc(=O)n2C (configuration not stated),210,700,8460,–
COc1ccc2c(c1)C(c1ccc(Cl)cc1)=NC(CC(=O)Nc1ccc(O)cc1)c1sc(=O)n(C)c1-2 (configuration not stated),510,1060,9050,–
COc1ccc2c(c1)C(c1ccc(Cl)cc1)=NC(CC(=O)NC1CCCC1)c1sc(=O)n(C)c1-2 (configuration not stated),110,420,5520,Activity [4]: 31.2%; Activity [5]: 5.93%; Activity [6]: 15.23%; Activity [7]: 6.1%; Activity [8]: 70.68%; Activity [9]: 87.61%; Activity [10]: Dose-dependent effect; Activity [11]: 50.67%; Activity [12]: 29.97%; Activity [13]: 14.11%; Activity [14]: 42.85%; Activity [15]: 26.76%; Activity [16]: 0.42%; inhibition [17]: Dose-dependent effect; Activity [18]: 0.35%; Activity [19]: 17.93%; Activity [20]: Dose-dependent effect
CCOC(=O)CC1OC(c2ccc(Cl)cc2)c2cc(OC)ccc2-c2c1sc(=O)n2C (configuration not stated),480,920,5440,–
COc1ccc2c(c1)C(c1ccc(Cl)cc1)=NC(CC(=O)N1CCCC1)c1sc(=O)n(C)c1-2 (configuration not stated),540,1120,10400,–
COc1ccc2c(c1)C(c1ccc(Cl)cc1)=NC(CC(=O)NC1CC1)c1sc(=O)n(C)c1-2 (configuration not stated),140,510,4560,–
COc1ccc2c(c1)C(c1ccc(Cl)cc1)=NC(CC(=O)NC(C)(C)C)c1sc(=O)n(C)c1-2 (configuration not stated),160,640,5410,–
Cc1sc2c(c1C)C(c1ccc(Cl)cc1)=N[C@@H](CC(=O)OC(C)(C)C)c1nnc(C)n1-2,–,–,3460,Activity [4]: 28.09%; Activity [5]: 9.14%; Activity [6]: 3.35%; Activity [7]: 5.23%; Activity [8]: 83.64%; Activity [9]: 85.57%; Activity [10]: Dose-dependent effect; Activity [11]: 57.35%; Activity [12]: 30.87%; Activity [13]: 13.01%; Activity [14]: 59.31%; Activity [15]: 9.58%; Activity [16]: 0.24%; Activity [18]: 0.06%; Activity [19]: 14.56%
COc1ccc2c(c1)C(c1ccc(Cl)cc1)=NC(CC(=O)Nc1ccc(F)cc1)c1sc(=O)n(C)c1-2 (configuration not stated),680,1440,12400,–
CCNC(=O)CC1N=C(c2ccc(Cl)cc2)c2cc(OC)ccc2-c2c1sc(=O)n2C (configuration not stated),740,1780,12800,–
CCNC(=O)C[C@@H]1N=C(c2ccc(Cl)cc2)c2cc(OC)ccc2-n2c(C)nnc21 [MOLIBRESIB],–,1230,–,–
COc1ccc2c(c1)C(c1ccc(Cl)cc1)=NC(CC(=O)O)c1sc(=O)n(C)c1-2 (configuration not stated),870,2860,–,–
COc1ccc2c(c1)C(c1ccc(Cl)cc1)=NC(CC(=O)N1CCOCC1)c1sc(=O)n(C)c1-2 (configuration not stated),480,940,7620,–
